In ChEMBL document CHEMBL1240462, “Synthesis and pharmacological evaluation of new methyloxiranylmethoxyxanthone analogues” (Eur J Med Chem, 2010):
Counter-ions that a name gives are not always drawn. Activity calls are given as the source filed them. No cut-off for these calls is given here.

Columns and labels:
[1] = target: DNA topoisomerase 2-alpha (Homo sapiens) (UniProt P11388); assay: Inhibition of human topoisomerase 2alpha-mediated relaxation of supercoiled pBR322 DNA at 20 uM after 30 mins by agarose gel electrophoresis
MCF7 [2] = assay: Cytotoxicity against human MCF7 cells after 4 days by MTT assay; type: functional, cell-based; conditions: MCF7, 96 h
How it was run: (§1)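 Cells seeded at 2-4 × 10^4 per well and attached overnight in medium with 10% FBS, 5% CO₂, 37 °C. Medium replaced on day 1 with graded compound concentrations. On day 4, MTT added (0.5 mg/mL final) for 4 h, formazan dissolved in DMSO, absorbance read at 570 nm. IC50 from four-parameter logistic fit; mean ± SD of three experiments in triplicate.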

MDA-MB-231 = assay: Cytotoxicity against human MDA-MB-231 cells after 4 days by MTT assay; type: functional, cell-based; conditions: MDA-MB-231, 96 h; how it was run: as §1
[3] = target: DNA topoisomerase 2-alpha (Homo sapiens) (UniProt P11388); assay: Inhibition of human topoisomerase 2alpha-mediated relaxation of supercoiled pBR322 DNA at 100 uM after 30 mins by agarose gel electrophoresis
HCT-116 [4] = assay: Cytotoxicity against human HCT116 cells after 4 days by MTT assay; type: functional, cell-based; conditions: HCT-116, 96 h; how it was run: as §1
DU-145 [5] = assay: Cytotoxicity against human DU145 cells after 4 days by MTT assay; type: functional, cell-based; conditions: DU-145, 96 h; how it was run: as §1
HeLa [6] = assay: Cytotoxicity against human HeLa cells after 4 days by MTT assay; type: functional, cell-based; conditions: 96 h; how it was run: as §1
Nucleic Acid = assay: Binding affinity to Escherichia coli linearized pBR322 DNA at 100 uM after 2 hrs by agarose gel electrophoresis; type: nucleic-acid assay
How it was run: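 DNA cross-linking: 0.5 µg EcoRI-linearized, ethanol-precipitated pBR322 incubated with compound (100 μM) for 2 h at RT in 10 mM Tris-HCl, 1 mM EDTA, pH 8.0. Run on denaturing 1.2% alkaline agarose (50 mM NaOH, 1 mM EDTA running buffer), then neutralized 1 h in 100 mM Tris, 150 mM NaCl, pH 7.6.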

HeLa [7] = assay: Ratio of compound IC50 to adriamycin IC50 for human HeLa cells; type: functional
HCT-116 [8] = assay: Ratio of compound IC50 to adriamycin IC50 for human HCT116 cells; type: functional
MCF7 [9] = assay: Ratio of compound IC50 to adriamycin IC50 for human MCF7 cells; type: functional
DU-145 [10] = assay: Ratio of compound IC50 to adriamycin IC50 for human DU145 cells; type: functional

Chain of DNA topoisomerase 2-alpha (Homo sapiens) (P11388 whole entry): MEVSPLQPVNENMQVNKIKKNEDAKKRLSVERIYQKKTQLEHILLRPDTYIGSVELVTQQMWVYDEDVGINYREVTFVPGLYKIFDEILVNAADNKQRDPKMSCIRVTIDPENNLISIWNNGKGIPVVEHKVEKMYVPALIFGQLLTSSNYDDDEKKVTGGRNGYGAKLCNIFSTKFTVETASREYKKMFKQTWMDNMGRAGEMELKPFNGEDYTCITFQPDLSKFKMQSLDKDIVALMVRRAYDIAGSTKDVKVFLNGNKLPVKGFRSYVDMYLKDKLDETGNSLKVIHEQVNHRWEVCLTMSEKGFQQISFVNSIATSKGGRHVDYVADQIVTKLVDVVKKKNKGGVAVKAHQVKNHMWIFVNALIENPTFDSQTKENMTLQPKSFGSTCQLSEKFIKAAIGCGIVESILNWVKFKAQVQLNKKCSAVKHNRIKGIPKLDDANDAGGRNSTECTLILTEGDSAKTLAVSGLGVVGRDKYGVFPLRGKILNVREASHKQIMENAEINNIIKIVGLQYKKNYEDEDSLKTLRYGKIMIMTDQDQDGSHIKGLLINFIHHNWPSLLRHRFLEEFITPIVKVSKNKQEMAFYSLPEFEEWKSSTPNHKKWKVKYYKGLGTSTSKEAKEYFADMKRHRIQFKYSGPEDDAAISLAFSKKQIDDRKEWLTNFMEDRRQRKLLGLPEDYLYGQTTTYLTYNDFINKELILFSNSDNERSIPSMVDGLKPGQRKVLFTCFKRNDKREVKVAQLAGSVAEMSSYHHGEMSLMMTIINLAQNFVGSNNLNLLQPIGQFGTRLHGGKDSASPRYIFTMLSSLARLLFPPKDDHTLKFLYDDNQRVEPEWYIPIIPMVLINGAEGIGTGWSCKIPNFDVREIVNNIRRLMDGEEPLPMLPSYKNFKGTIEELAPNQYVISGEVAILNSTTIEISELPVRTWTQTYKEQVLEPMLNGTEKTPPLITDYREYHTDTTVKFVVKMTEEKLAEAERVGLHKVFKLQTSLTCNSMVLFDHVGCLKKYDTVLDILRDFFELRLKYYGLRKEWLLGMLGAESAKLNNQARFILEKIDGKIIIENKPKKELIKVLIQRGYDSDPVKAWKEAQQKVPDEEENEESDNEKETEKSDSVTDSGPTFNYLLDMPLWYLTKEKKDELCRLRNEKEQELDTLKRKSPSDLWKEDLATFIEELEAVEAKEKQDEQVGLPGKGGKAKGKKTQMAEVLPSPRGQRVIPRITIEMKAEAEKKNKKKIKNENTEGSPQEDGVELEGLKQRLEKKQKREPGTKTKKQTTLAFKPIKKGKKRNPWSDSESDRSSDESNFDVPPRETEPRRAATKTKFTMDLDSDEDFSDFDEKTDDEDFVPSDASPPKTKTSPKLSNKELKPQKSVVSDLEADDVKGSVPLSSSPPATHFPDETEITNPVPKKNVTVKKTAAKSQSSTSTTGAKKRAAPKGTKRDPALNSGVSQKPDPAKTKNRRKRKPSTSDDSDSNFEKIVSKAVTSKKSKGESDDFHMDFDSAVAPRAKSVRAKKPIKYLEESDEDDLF

Structure (SMILES) | inhibition [1] [%] | inhibition [3] [%] | Activity (Nucleic Acid) | IC50 (MCF7 [2]) [µM] | IC50 (MDA-MB-231) [µM] | IC50 (HCT-116 [4]) [µM] | IC50 (DU-145 [5]) [µM] | IC50 (HeLa [6]) [µM] | Ratio IC50 (HeLa [7]) | Ratio IC50 (HCT-116 [8]) | Ratio IC50 (MCF7 [9]) | Ratio IC50 (DU-145 [10])
COc1cccc2c(=O)c3c(OCC(O)CCl)cc(OCC4CO4)cc3oc12 (centres undefined) | 27 | 65 | – | 69 | 18.9 | 9.9 | 3.9 | 41.7 | – | – | – | –
CC[C@@]1(O)C(=O)OCc2c1cc1n(c2=O)Cc2cc3ccccc3nc2-1 [CAMPTOTHECIN] | – | – | – | 14.2 | – | 2.3 | – | 1.1 | – | – | – | –
COc1cccc2c(=O)c3c(O)cc(OCC4(C)CO4)cc3oc12 (centres undefined) | 3 | 23 | – | > 100 | > 100 | 69.1 | > 100 | > 100 | – | – | – | –
COc1cccc2c(=O)c3c(OCC4CO4)cc(OCC4CO4)cc3oc12 (centres undefined) | 9 | 71 | Active | 9.9 | 5.4 | 2 | 2.4 | 4.7 | – | – | – | –
CC1(COc2cc(O)c3c(=O)c4ccccc4oc3c2)CO1 (centres undefined) | 11 | 25 | – | 15 | 41.7 | 12.1 | 18.9 | 14.3 | – | – | – | –
COc1cccc2c(=O)c3c(O)cc(OCC(C)(O)CCl)cc3oc12 (centres undefined) | 41 | 85 | – | 88.4 | 15.4 | 15.8 | 7.2 | 68.2 | – | – | – | –
COc1cc([C@@H]2c3cc4c(cc3[C@@H](O[C@@H]3O[C@@H]5CO[C@@H](C)O[C@H]5[C@H](O)[C@H]3O)[C@H]3COC(=O)[C@H]23)OCO4)cc(OC)c1O [ETOPOSIDE] | – | – | – | 17.5 | – | 11.9 | 13.8 | – | – | – | – | –
COc1cc(OCC(O)CCl)cc2oc3ccccc3c(=O)c12 (centres undefined) | 1 | 33 | – | > 100 | > 100 | 21.6 | 40.1 | > 100 | – | – | – | –
COc1cccc2c(=O)c3c(OC)cc(OCC4CO4)cc3oc12 (centres undefined) | 0 | 4 | – | 8 | 3.8 | 1.5 | 0.8 | 6.2 | 2 | 2 | 2 | 2
COc1cccc2c1C(=O)c1c(O)c3c(c(O)c1C2=O)C[C@@](O)(C(=O)CO)C[C@@H]3O[C@H]1C[C@H](N)[C@H](O)[C@H](C)O1 [DOXORUBICIN HYDROCHLORIDE] | – | – | – | – | 4.4 | 4 | 1.4 | – | – | – | – | –

The next lines start with results.

inhibition [1] [%] | inhibition [3] [%] | Activity (Nucleic Acid) | Structure (SMILES) | IC50 (MCF7 [2]) [µM] | IC50 (MDA-MB-231) [µM] | IC50 (HCT-116 [4]) [µM] | IC50 (DU-145 [5]) [µM] | IC50 (HeLa [6]) [µM] | Ratio IC50 (HeLa [7]) | Ratio IC50 (HCT-116 [8]) | Ratio IC50 (MCF7 [9]) | Ratio IC50 (DU-145 [10])
15 | 48 | Active | COc1cccc2c(=O)c3c(OCC4(C)CO4)cc(OCC4(C)CO4)cc3oc12 (centres undefined) | 2.5 | 5.1 | 0.8 | 0.9 | 1.5 | 2 | 2 | 2 | 2
20 | 52 | – | CC(O)(CCl)COc1cc(O)c2c(=O)c3ccccc3oc2c1 (centres undefined) | > 100 | > 100 | 47.1 | > 100 | > 100 | – | – | – | –
2 | 83 | – | COc1cccc2c(=O)c3c(OC)cc(OCC(O)CCl)cc3oc12 (centres undefined) | 51.7 | 56 | 16.4 | 15.3 | 59.5 | – | – | – | –
5 | 51 | – | COc1cc(OCC2CO2)cc2oc3ccccc3c(=O)c12 (centres undefined) | 14 | 10.9 | 6.6 | 1.5 | 10.5 | – | – | – | –
24 | 41 | Active | CC1(COc2cc(OCC3(C)CO3)c3c(=O)c4ccccc4oc3c2)CO1 (centres undefined) | 15.2 | 68.2 | 2.6 | 3.9 | 15.8 | – | – | – | –
